Assay results from paper PMC3731570 (Cell Research, 2013).

Columns and labels:
[1] = Stability measurement under UV light; type: physicochemical; conditions: water exposed to UV light (8 W)
How it was run: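 Test compound and ABA, each 100 µM in pure water, were exposed in aliquots to an 8 W UV lamp in a safety hood. Aliquots were withdrawn at set time points for LC-MS. Amounts were quantified from peak areas, and half-life was calculated from peak disappearance.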

[2] = system: reconstructed ABA signaling pathway (PYR1+HAB1+SnRK2.6+ABF2), RD29b-luciferase reporter; assay: Protoplast transactivation assay; type: cell-based, Arabidopsis thaliana; conditions: snrk2.2/2.3/2.6 protoplasts transfected with PYR1, HAB1, SnRK2.6, ABF2; 5 μM AM1
How it was run: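 Protoplasts came from 4-week-old pRD29b-LUC plants (snrk2.2/2.3/2.6 background) grown on soil pellets under 8-h light/16-h dark. They were transfected with PYR1, HAB1, SnRK2.6 and ABF2, or the same set without PYR1. Cells were treated with 5 µM test compound; DMSO control. RD29b-driven luciferase was measured.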

[3] = system: Arabidopsis seedlings transcriptome; assay: RNA-seq transcriptome profiling of seedlings; type: in vivo, Arabidopsis thaliana; conditions: 50 μM, FDR < 0.05
How it was run: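 Ten-day-old Col-0 seedlings on half-strength MS were exposed for 6 h to 50 µM test compound or (+)-ABA, or 0.05% DMSO. Duplicate biological replicates were sequenced on Illumina HiSeq2000 (10 M reads/sample, mean length >49 bp). Fold-change versus DMSO was log2-transformed; Spearman correlations were computed between samples. Differential genes were called by SAM analysis.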

[4] = system: Arabidopsis seeds (Col-0 and pyr1;pyl1;pyl4); assay: Seed germination assay; type: in vivo, Arabidopsis thaliana; conditions: 1 μM
How it was run: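 Col-0 and pyr1;pyl1;pyl4 seeds were stratified 4 days, then sown on half-strength MS (1% sucrose) containing 1 µM test compound or (+)-ABA; DMSO control. Plates were kept at 22 °C under long day, 15 seeds per plate and 4 plates per chemical. Germination was defined as expanded green cotyledons and counted 4 days after triple-mutant germination; mean ± SD.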

[5] = system: Col-0 plants rosette leaves; assay: Water loss; type: in vivo, Arabidopsis thaliana; conditions: one-month-old Col-0 plants, 50 μM spray, compared with DMSO
How it was run: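 Well-watered 4-week-old Col-0 plants on soil (8-h light/16-h dark) were sprayed with 50 µM test compound plus 0.02% Tween-20; DMSO control. Plants were returned to the chamber for 3 h. Equal-sized rosette leaves were then detached and weighed in air every 5 min for the first hour and every 10 min for the second. Loss is expressed as % of initial fresh weight; n = 4, standard error.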

[6] = system: ABA-induced stress-related genes; assay: Quantitative RT-PCR of ABA-induced genes in seedlings; type: in vivo, Arabidopsis thaliana; conditions: 50 μM, 6 h
[7] = system: HAB1 PP2C with PYR/PYL receptors; assay: HAB1 phosphatase activity assay; type: biochemical, Arabidopsis thaliana; conditions: 10 μM; PYR1 and PYL1-10

SMILES: CC1=CC(=O)CC(C)(C)[C@@]1(O)/C=C/C(C)=C\C(=O)O [ABA, Abscisic acid]
- half-life at 100 μM [1]: 24 min
- activation of RD29b-luciferase reporter [2]: efficiently activate
- number of genes induced (up- or down-regulated) vs DMSO [3]: 4 529 genes
- inhibition of seed germination ([4]; pyr1/pyl1/pyl4 triple mutant): completely abolished
- inhibition of seed germination ([4]; wild-type Col-0 seeds): inhibit germination
- water loss of rosette leaves [5]: decreased
- activation of six ABA-inducible genes ([6]; pyr1/pyl1/pyl4 triple mutant plants): much reduced, but remained inducible
- activation of six ABA-inducible genes ([6]; wild-type plants): dramatically activated
- receptor-mediated inhibition of HAB1 PP2C activity [7]: inhibited by all receptor subtypes tested
